For ten molecules, Activity, Ki and EC50 results are on record in ChEMBL document CHEMBL1140681, “Structure-based design of alpha-amido aldehyde containing gluten peptide analogues as modulators of HLA-DQ2 and transglutaminase 2” (Bioorg Med Chem, 2007).

Calls of active or inactive are those of the source. No cut-off for these calls is given here. Square brackets hold non-standard residues; d marks the D form. Peptide text beside a SMILES is read from it. * marks the point of attachment. 5FAM = O=C1OC2(c3ccc(O)cc3Oc3cc(O)ccc32)c2ccc(C(=O)*)cc21; Orn = NCCC[C@H](N)C(=O)O; Dab = NCC[C@H](N)C(=O)O; Dap = NC[C@H](N)C(=O)O; Glyoxylyl = O=CC(=O)*

Assay [1] concerns the target T1, Protein-glutamine gamma-glutamyltransferase (Homo sapiens) (UniProt P21980).
T1 sequence (whole entry): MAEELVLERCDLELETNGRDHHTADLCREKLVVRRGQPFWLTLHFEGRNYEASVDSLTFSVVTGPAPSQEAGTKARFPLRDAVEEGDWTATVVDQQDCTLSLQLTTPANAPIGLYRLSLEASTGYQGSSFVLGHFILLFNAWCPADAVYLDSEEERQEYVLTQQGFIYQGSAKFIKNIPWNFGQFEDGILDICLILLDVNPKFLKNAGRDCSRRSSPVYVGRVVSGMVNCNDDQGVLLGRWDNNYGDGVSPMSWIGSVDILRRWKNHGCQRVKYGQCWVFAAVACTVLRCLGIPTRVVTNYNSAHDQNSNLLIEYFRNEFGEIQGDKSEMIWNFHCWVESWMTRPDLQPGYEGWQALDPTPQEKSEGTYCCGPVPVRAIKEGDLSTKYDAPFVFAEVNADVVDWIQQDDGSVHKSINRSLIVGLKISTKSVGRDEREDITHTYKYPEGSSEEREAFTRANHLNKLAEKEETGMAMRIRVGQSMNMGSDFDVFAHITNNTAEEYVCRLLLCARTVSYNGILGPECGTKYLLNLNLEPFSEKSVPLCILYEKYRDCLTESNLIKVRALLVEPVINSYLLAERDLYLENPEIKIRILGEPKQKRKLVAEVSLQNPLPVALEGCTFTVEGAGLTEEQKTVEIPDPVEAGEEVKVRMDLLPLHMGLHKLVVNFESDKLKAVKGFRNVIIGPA
Description: Inhibition of human recombinant TG2 at 100 uM.

Assay [2] addresses T2, Protein-glutamine gamma-glutamyltransferase (Homo sapiens, UniProt P21980).
T2 sequence (P21980 whole entry): T1 sequence (whole entry)
Description: Inhibition of human recombinant TG2. In a few lines: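 Continuous spectrophotometric coupled deamidation assay with recombinant human TG2: MOPS buffer pH 7.2 with CaCl2, EDTA, α-ketoglutarate, glutamate dehydrogenase and NADH; Z-Gln-Gly substrate (10–40 mM); reaction started by adding TG2. Velocities from linear regression; Ki by non-linear fitting of velocity vs ZQG to Michaelis-Menten with Vmax fixed at the uninhibited value.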

Assay [3] in a line: Enhancement of antigen presentation in HLA-DQ2 homozygous B-lymphoblastoid VAVY cells. It is filed as functional, cell-based, Homo sapiens. The gist of the method:
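VAVY cells γ-irradiated (12,000 rads), pulsed with peptides for 10 h, washed by centrifugation, then co-cultured 1:1 with DQ2-αI-responsive polyclonal T cells for 48 h. [³H]thymidine (1 μCi/well) added for 18–24 h; incorporated radioactivity counted as a measure of surface peptide-DQ2 complexes; EC50 derived from titration.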

Assay [4] deals with VAVY. Description: Induction of cell proliferation in HLA-DQ2 homozygous B-lymphoblastoid VAVY cells at 10 uM after overnight incubation. It is filed as functional, cell-based. The following applies: Homo sapiens. The gist of the method:
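γ-Irradiated (12,000 rads) VAVY cells at 2×10^6 cells/ml pulsed with 10 μM peptide for 2 h or overnight, then washed out by centrifugation (800g, 3 min, 4°C). Re-suspended APCs (1×10^6/ml) co-cultured 48 h with equal volume of P28 TCL1 T cells (1×10^6/ml); [³H]thymidine 1 μCi/well for 18–24 h; proliferation by scintillation counting.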

For assay [5], the target named is T1, Protein-glutamine gamma-glutamyltransferase (Homo sapiens). Description: Inhibition of human recombinant TG2 at 750 uM.
For assay [6] the target is unchanged. Description: Inhibition of human recombinant TG2 at 500 uM.

Take `CC(=O)NCC[C@H](NC(=O)[C@@H]1CCCN1C(=O)[C@H](CCC(N)=O)NC(=O)[C@@H]1CCCN1C(=O)c1ccc2c(c1)C(=O)OC21c2ccc(O)cc2Oc2cc(O)ccc21)C(=O)N[C@@H](CC(C)C)C(=O)N1CCC[C@H]1C(=O)N[C@@H](Cc1ccccc1)C(=O)O` (5FAM-PQP[Dab](Ac)LPF-OH): the outcome in assay [1] was inactive.
As to `CC(C)C[C@H](NC(=O)[C@H](CCCNC(=O)C=O)NC(=O)[C@@H]1CCCN1C(=O)[C@H](CCC(N)=O)NC(=O)[C@@H]1CCCN1)C(=O)N1CCC[C@H]1C(=O)N[C@@H](Cc1ccccc1)C(=O)O` (H-PQP[Orn](Glyoxylyl)LPF-OH), the inhibition constant (Ki) – broadly, the equilibrium dissociation constant of an inhibitor or competing ligand from its target – in assay [2] was 200 µM.
As for `CC(C)C[C@H](NC(=O)c1ccc2c(c1)C(=O)OC21c2ccc(O)cc2Oc2cc(O)ccc21)C(=O)N[C@@H](CCC(N)=O)C(=O)N[C@@H](CC(C)C)C(=O)N[C@@H](CCC(N)=O)C(=O)N1CCC[C@H]1C(=O)N[C@@H](Cc1ccccc1)C(=O)N1CCC[C@H]1C(=O)N[C@@H](CCC(N)=O)C(=O)N1CCC[C@H]1C(=O)N[C@@H](CCC(=O)O)C(=O)N[C@@H](CC(C)C)C(=O)N1CCC[C@H]1C(=O)N[C@@H](Cc1ccc(O)cc1)C(=O)N1CCC[C@H]1C(=O)N[C@@H](CCC(N)=O)C(=O)N1CCC[C@H]1C(=O)N[C@@H](CCC(=O)O)C(=O)N[C@@H](CC(C)C)C(=O)N1CCC[C@H]1C(=O)N[C@@H](Cc1ccc(O)cc1)C(=O)O` (5FAM-LQLQPFPQPELPYPQPELPY-OH), the EC50 (usually the concentration needed to bring the measured effect to its halfway point) in assay [3] was found to be 0.016 µM.
`CC(C)C[C@H](NC(=O)c1ccc2c(c1)C(=O)OC21c2ccc(O)cc2Oc2cc(O)ccc21)C(=O)N[C@@H](CCC(N)=O)C(=O)N1CCC[C@H]1C(=O)N[C@@H](Cc1ccccc1)C(=O)N1CCC[C@H]1C(=O)N[C@@H](CNC(=O)C=O)C(=O)N1CCC[C@H]1C(=O)N[C@@H](CCC(=O)O)C(=O)N[C@@H](CC(C)C)C(=O)N1CCC[C@H]1C(=O)N[C@@H](Cc1ccc(O)cc1)C(=O)O` (5FAM-LQPFP[Dap](Glyoxylyl)PELPY-OH): the result in assay [4] was Active. Further, the EC50 in assay [3] turned out to be 1 µM.
Regarding `CC(C)C[C@H](NC(=O)[C@H](CNC(=O)C=O)NC(=O)[C@@H]1CCCN1C(=O)[C@H](CCC(N)=O)NC(=O)[C@@H]1CCCN1)C(=O)N1CCC[C@H]1C(=O)N[C@@H](Cc1ccccc1)C(=O)O` (H-PQP[Dap](Glyoxylyl)LPF-OH), the inhibition constant Ki in assay [2] was 300 µM.
Take `CC(C)C[C@H](NC(=O)[C@H](CCNC(=O)C=O)NC(=O)[C@@H]1CCCN1C(=O)[C@H](CCC(N)=O)NC(=O)[C@@H]1CCCN1)C(=O)N1CCC[C@H]1C(=O)N[C@@H](Cc1ccccc1)C(=O)O` (H-PQP[Dab](Glyoxylyl)LPF-OH): in assay [2], the Ki came to 40 µM.
With `CC(C)C[C@H](NC(=O)c1ccc2c(c1)C(=O)OC21c2ccc(O)cc2Oc2cc(O)ccc21)C(=O)N[C@@H](CCC(N)=O)C(=O)N[C@@H](CC(C)C)C(=O)N[C@@H](CCC(N)=O)C(=O)N1CCC[C@H]1C(=O)N[C@@H](Cc1ccccc1)C(=O)N1CCC[C@H]1C(=O)N[C@@H](CNC(=O)C=O)C(=O)N1CCC[C@H]1C(=O)N[C@@H](CCC(=O)O)C(=O)N[C@@H](CC(C)C)C(=O)N1CCC[C@H]1C(=O)N[C@@H](Cc1ccc(O)cc1)C(=O)N1CCC[C@H]1C(=O)N[C@@H](CNC(=O)C=O)C(=O)N1CCC[C@H]1C(=O)N[C@@H](CCC(=O)O)C(=O)N[C@@H](CC(C)C)C(=O)N1CCC[C@H]1C(=O)N[C@@H](Cc1ccc(O)cc1)C(=O)O` (5FAM-LQLQPFP[Dap](Glyoxylyl)PELPYP[Dap](Glyoxylyl)PELPY-OH), the EC50 in assay [3] came out at 0.039 µM.
For `CC(C)C[C@H](NC(=O)[C@H](NC(=O)C=O)NC(=O)[C@@H]1CCCN1C(=O)[C@H](CCC(N)=O)NC(=O)[C@@H]1CCCN1)C(=O)N1CCC[C@H]1C(=O)N[C@@H](Cc1ccccc1)C(=O)O`, in assay [5], the result was inactive.
On to `CC(C)C[C@H](NC(=O)c1ccc2c(c1)C(=O)OC21c2ccc(O)cc2Oc2cc(O)ccc21)C(=O)N[C@@H](CCC(N)=O)C(=O)N1CCC[C@H]1C(=O)N[C@@H](Cc1ccccc1)C(=O)N1CCC[C@H]1C(=O)N[C@@H](CCC(N)=O)C(=O)N1CCC[C@H]1C(=O)N[C@@H](CCC(=O)O)C(=O)N[C@@H](CC(C)C)C(=O)N1CCC[C@H]1C(=O)N[C@@H](Cc1ccc(O)cc1)C(=O)O` (5FAM-LQPFPQPELPY-OH), for which, in assay [3], the concentration for a half-maximal effect (EC50) stood at 3.3 µM.
For the molecule `CC(C)C[C@H](NC(=O)[C@H](CCCCNC(=O)C=O)NC(=O)[C@@H]1CCCN1C(=O)[C@H](CCC(N)=O)NC(=O)[C@@H]1CCCN1)C(=O)N1CCC[C@H]1C(=O)N[C@@H](Cc1ccccc1)C(=O)O` (H-PQPK(Glyoxylyl)LPF-OH), in assay [6], the result was inactive.
